Experimental data taken from ChEMBL document CHEMBL1153576, “Novel ureas and thioureas of 15-membered azalides with antibacterial activity against key respiratory pathogens” (Eur J Med Chem, 2009).
Converted amounts (≈) assume the structure as drawn.

What was measured:
Type in all cases: functional
Haemophilus influenzae = experiment: Antibacterial activity against Haemophilus influenzae ATCC 49247 after 16 to 22 hrs by broth dilution method
Outline: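 Microdilution trays following the CLSI standard, with two-fold serial dilutions in supplemented broth suited to H. influenzae. DMF stocks at 5 mg/ml. Inoculum prepared from a turbidity-adjusted direct colony suspension to about 5 × 10⁴ CFU/well final. Incubated at 35 °C for 16–22 h. MIC is the lowest concentration giving complete (99%) growth inhibition.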

Streptococcus pneumoniae [1] = experiment: Antibacterial activity against efflux-mediated macrolide-resistant Streptococcus pneumoniae after 16 to 22 hrs by broth microdilution method
Outline: (§1)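 Two-fold serial dilutions in microdilution trays, following the CLSI dilution standard for aerobic bacteria. Medium was Mueller–Hinton broth with 5% horse serum for streptococci. Stocks were made at 5 mg/ml in DMF. Inoculum came from a direct colony suspension adjusted by turbidity to about 5 × 10⁴ CFU/well final. Incubation was at 35 °C for 16–22 h. MIC is the lowest concentration completely inhibiting growth (99% inhibition).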

Streptococcus pneumoniae [2] = experiment: Antibacterial activity against erythromycin-susceptible Streptococcus pneumoniae after 16 to 22 hrs by broth microdilution method
Outline: (§2)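 Streptococci tested by CLSI broth microdilution in Mueller–Hinton broth with 5% horse serum, using two-fold serial dilutions. Compounds were dissolved in DMF at 5 mg/ml (stock). Inoculum was a turbidity-adjusted direct colony suspension giving about 5 × 10⁴ CFU/well. Trays were held at 35 °C for 16–22 h. MIC is the lowest concentration completely inhibiting growth (99%).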

Escherichia coli = experiment: Antibacterial activity against Escherichia coli ATCC 25922 after 16 to 22 hrs by broth dilution method
Outline: (§3)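 Broth microdilution per the CLSI approved standard (sixth edition), using two-fold serial dilutions of compound in Mueller–Hinton broth. Stocks at 5 mg/ml in DMF. Inoculum came from a direct colony suspension adjusted by turbidity to about 5 × 10⁴ CFU/well final. Trays were incubated at 35 °C for 16–22 h. MIC is the lowest concentration completely inhibiting growth (99% inhibition).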

Streptococcus pneumoniae [3] = experiment: Antibacterial activity against constitutive macrolide-lincosamide-streptogramin-resistant Streptococcus pneumoniae after 16 to 22 hrs by broth microdilution method; outline: as §1
Streptococcus pyogenes [4] = experiment: Antibacterial activity against inducible macrolide-lincosamide-streptogramin-resistant Streptococcus pyogenes 16 to 22 hrs by broth microdilution method; outline: as §1
Streptococcus pyogenes [5] = experiment: Antibacterial activity against efflux-mediated macrolide-resistance Streptococcus pyogenes after 16 to 22 hrs by broth microdilution method; outline: as §1
Staphylococcus aureus = experiment: Antibacterial activity against Staphylococcus aureus ATCC 29213 after 16 to 22 hrs by broth microdilution method; outline: as §3
Streptococcus pyogenes [6] = experiment: Antibacterial activity against erythromycin-susceptible Streptococcus pyogenes after 16 to 22 hrs by broth microdilution method; outline: as §2
Moraxella catarrhalis = experiment: Antibacterial activity against Moraxella catarrhalis ATCC 23246 after 16 to 22 hrs by broth dilution method; outline: as §3
Enterococcus faecalis = experiment: Antibacterial activity against Enterococcus faecalis ATCC 29212 after 16 to 22 hrs by broth dilution method; outline: as §3

| SMILES | MIC (Haemophilus influenzae) | MIC (Streptococcus pneumoniae [1]) | MIC (Streptococcus pneumoniae [2]) | MIC (Escherichia coli) | MIC (Streptococcus pneumoniae [3]) | MIC (Streptococcus pyogenes [4]) | MIC (Streptococcus pyogenes [5]) | MIC (Staphylococcus aureus) | MIC (Streptococcus pyogenes [6]) | MIC (Moraxella catarrhalis) | MIC (Enterococcus faecalis) |
| --- | --- | --- | --- | --- | --- | --- | --- | --- | --- | --- | --- |
| CC[C@H]1OC(=O)[C@H](C)[C@@H](O[C@H]2C[C@@](C)(OC)[C@@H](O)[C@H](C)O2)[C@H](C)[C@@H](O[C@@H]2O[C@H](C)C[C@H](N(C)C)[C@H]2O)[C@](C)(O)C[C@@H](C)CN(CCCNC(=S)NCCc2ccccc2)[C@H](C)[C@@H](O)[C@]1(C)O | 2 µg/mL (≈ 2.09 µM) | 8 µg/mL (≈ 8.37 µM) | ≤ 0.125 µg/mL | 32 µg/mL (≈ 33.5 µM) | > 64 µg/mL | 4 µg/mL (≈ 4.19 µM) | 4 µg/mL (≈ 4.19 µM) | 1 µg/mL (≈ 1.05 µM) | ≤ 0.125 µg/mL | 1 µg/mL (≈ 1.05 µM) | 16 µg/mL (≈ 16.7 µM) |
| CC[C@H]1OC(=O)[C@H](C)[C@@H](O[C@H]2C[C@@](C)(OC)[C@@H](O)[C@H](C)O2)[C@H](C)[C@@H](O[C@@H]2O[C@H](C)C[C@H](N(C)C)[C@H]2O)[C@](C)(O)C[C@@H](C)CN(CCCNC(=O)Nc2ccccc2)[C@H](C)[C@@H](O)[C@]1(C)O | 8 µg/mL (≈ 8.78 µM) | 16 µg/mL (≈ 17.6 µM) | ≤ 0.125 µg/mL | 8 µg/mL (≈ 8.78 µM) | > 64 µg/mL | 4 µg/mL (≈ 4.39 µM) | 16 µg/mL (≈ 17.6 µM) | 0.25 µg/mL (≈ 0.274 µM) | ≤ 0.125 µg/mL | 2 µg/mL (≈ 2.19 µM) | 16 µg/mL (≈ 17.6 µM) |
| CC[C@H]1OC(=O)[C@H](C)[C@@H](O[C@H]2C[C@@](C)(OC)[C@@H](O)[C@H](C)O2)[C@H](C)[C@@H](O[C@@H]2O[C@H](C)C[C@H](N(C)C)[C@H]2O)[C@](C)(O)C[C@@H](C)CN(CCCNC(=S)Nc2ccccc2)[C@H](C)[C@@H](O)[C@]1(C)O | 4 µg/mL (≈ 4.31 µM) | 16 µg/mL (≈ 17.3 µM) | ≤ 0.125 µg/mL | 8 µg/mL (≈ 8.63 µM) | > 64 µg/mL | 8 µg/mL (≈ 8.63 µM) | 16 µg/mL (≈ 17.3 µM) | 0.5 µg/mL (≈ 0.539 µM) | ≤ 0.125 µg/mL | 2 µg/mL (≈ 2.16 µM) | 8 µg/mL (≈ 8.63 µM) |
| CC[C@H]1OC(=O)[C@H](C)[C@@H](O[C@H]2C[C@@](C)(OC)[C@@H](O)[C@H](C)O2)[C@H](C)[C@@H](O[C@@H]2O[C@H](C)C[C@H](N(C)C)[C@H]2O)[C@](C)(O)C[C@@H](C)CN(CCCN(CCC#N)C(=O)NC(C)C)[C@H](C)[C@@H](O)[C@]1(C)O | 4 µg/mL (≈ 4.3 µM) | 32 µg/mL (≈ 34.4 µM) | ≤ 0.125 µg/mL | 16 µg/mL (≈ 17.2 µM) | > 64 µg/mL | 32 µg/mL (≈ 34.4 µM) | 32 µg/mL (≈ 34.4 µM) | 4 µg/mL (≈ 4.3 µM) | ≤ 0.125 µg/mL | 0.5 µg/mL (≈ 0.537 µM) | 64 µg/mL (≈ 68.8 µM) |
| CC[C@H]1OC(=O)[C@H](C)[C@@H](O[C@H]2C[C@@](C)(OC)[C@@H](O)[C@H](C)O2)[C@H](C)[C@@H](O[C@@H]2O[C@H](C)C[C@H](N(C)C)[C@H]2O)[C@](C)(O)C[C@@H](C)CN(CCCNC(=O)NCc2ccccc2)[C@H](C)[C@@H](O)[C@]1(C)O | 2 µg/mL (≈ 2.16 µM) | 16 µg/mL (≈ 17.3 µM) | ≤ 0.125 µg/mL | 8 µg/mL (≈ 8.65 µM) | > 64 µg/mL | 4 µg/mL (≈ 4.32 µM) | 8 µg/mL (≈ 8.65 µM) | 0.5 µg/mL (≈ 0.54 µM) | ≤ 0.125 µg/mL | 1 µg/mL (≈ 1.08 µM) | 16 µg/mL (≈ 17.3 µM) |
| CC[C@H]1OC(=O)[C@H](C)[C@@H](O[C@H]2C[C@@](C)(OC)[C@@H](O)[C@H](C)O2)[C@H](C)[C@@H](O[C@@H]2O[C@H](C)C[C@H](N(C)C)[C@H]2O)[C@](C)(O)C[C@@H](C)CN(CCCNC(=S)NCc2ccccc2)[C@H](C)[C@@H](O)[C@]1(C)O | 2 µg/mL (≈ 2.12 µM) | 8 µg/mL (≈ 8.5 µM) | ≤ 0.125 µg/mL | 16 µg/mL (≈ 17 µM) | 64 µg/mL (≈ 68 µM) | 4 µg/mL (≈ 4.25 µM) | 4 µg/mL (≈ 4.25 µM) | 0.5 µg/mL (≈ 0.531 µM) | ≤ 0.125 µg/mL | 1 µg/mL (≈ 1.06 µM) | 8 µg/mL (≈ 8.5 µM) |
| CC[C@H]1OC(=O)[C@H](C)[C@@H](O[C@H]2C[C@@](C)(OC)[C@@H](O)[C@H](C)O2)[C@H](C)[C@@H](O[C@@H]2O[C@H](C)C[C@H](N(C)C)[C@H]2O)[C@](C)(O)C[C@@H](C)CN(CCCN(CCC#N)C(=O)Nc2ccccc2)[C@H](C)[C@@H](O)[C@]1(C)O | 8 µg/mL (≈ 8.3 µM) | 32 µg/mL (≈ 33.2 µM) | ≤ 0.125 µg/mL | 32 µg/mL (≈ 33.2 µM) | > 64 µg/mL | 16 µg/mL (≈ 16.6 µM) | 32 µg/mL (≈ 33.2 µM) | 1 µg/mL (≈ 1.04 µM) | ≤ 0.125 µg/mL | 4 µg/mL (≈ 4.15 µM) | 32 µg/mL (≈ 33.2 µM) |
